The values below come from PubChem BioAssay.

Assay [1] in a line: reducers of endogenous Her2 protein level, primary screen, SKBR3 breast tumor cells, AlphaScreen, ATP viability (AID 461;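 active = Her2 level under about 52% in both replicate screens, with viability over 70% of control, limit read from the data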;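 for Her2 level: lower value means less Her2 protein in the cells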;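 for viability: percent of carrier control wells set as 100% viability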). Particulars: 18-24 h, measured here: SKBR3 viability, ATP luminescence, at 10 µM. For orientation: Bead proximity is the source of the signal in Alpha formats.
The target of assay [2] is Receptor tyrosine-protein kinase erbB-2 (Homo sapiens) (UniProt P04626). The description is as above. Particulars: 18-24 h, at 10 µM, stronger effect = lower value.
Sequence of Receptor tyrosine-protein kinase erbB-2 (Homo sapiens) (P04626 whole entry, looked up): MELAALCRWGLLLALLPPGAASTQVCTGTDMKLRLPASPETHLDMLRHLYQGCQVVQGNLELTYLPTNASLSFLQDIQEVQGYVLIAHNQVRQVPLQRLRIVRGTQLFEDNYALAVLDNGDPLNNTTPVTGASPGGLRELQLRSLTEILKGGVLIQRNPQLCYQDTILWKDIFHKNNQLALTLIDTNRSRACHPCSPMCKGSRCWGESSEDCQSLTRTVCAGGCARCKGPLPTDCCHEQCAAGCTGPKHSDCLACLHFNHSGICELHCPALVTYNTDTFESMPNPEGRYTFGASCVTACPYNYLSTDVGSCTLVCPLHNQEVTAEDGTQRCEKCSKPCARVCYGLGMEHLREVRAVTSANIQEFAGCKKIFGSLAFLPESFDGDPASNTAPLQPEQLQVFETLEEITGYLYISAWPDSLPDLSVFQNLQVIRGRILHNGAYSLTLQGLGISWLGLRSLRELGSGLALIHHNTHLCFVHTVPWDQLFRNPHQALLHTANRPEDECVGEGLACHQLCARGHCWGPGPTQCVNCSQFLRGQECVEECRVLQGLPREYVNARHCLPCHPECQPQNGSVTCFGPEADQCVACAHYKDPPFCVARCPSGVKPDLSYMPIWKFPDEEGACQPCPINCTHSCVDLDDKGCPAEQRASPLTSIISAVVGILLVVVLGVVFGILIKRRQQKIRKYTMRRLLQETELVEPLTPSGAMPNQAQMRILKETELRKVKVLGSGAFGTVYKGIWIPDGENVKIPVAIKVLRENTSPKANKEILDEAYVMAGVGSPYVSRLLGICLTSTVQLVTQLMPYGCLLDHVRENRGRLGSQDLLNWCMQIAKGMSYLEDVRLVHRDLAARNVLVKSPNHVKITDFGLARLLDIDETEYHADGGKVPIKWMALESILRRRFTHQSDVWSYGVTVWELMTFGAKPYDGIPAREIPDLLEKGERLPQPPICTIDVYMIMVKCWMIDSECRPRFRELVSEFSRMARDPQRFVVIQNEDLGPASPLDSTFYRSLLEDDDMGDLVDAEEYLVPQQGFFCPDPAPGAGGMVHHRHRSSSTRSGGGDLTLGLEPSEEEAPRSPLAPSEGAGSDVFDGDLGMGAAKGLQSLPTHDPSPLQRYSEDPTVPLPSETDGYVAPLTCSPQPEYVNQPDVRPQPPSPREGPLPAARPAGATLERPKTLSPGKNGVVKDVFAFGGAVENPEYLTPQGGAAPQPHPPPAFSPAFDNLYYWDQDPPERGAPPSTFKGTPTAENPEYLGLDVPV
Assay [3] is described as follows: SK-BR-3 cell growth inhibitors, pilot screen, 24 h, human (AID 572;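 active = viability at or below 10% of carrier control in both of two separate runs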;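 note: compound exposure lasted between 18 and 24 h rather than exactly 24 h; 100% = carrier-treated control wells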). Particulars: SK-BR-3 viability, CellTiter-Glo luminescence, at 10 µM, stronger effect = lower value.
The nature of assay [4]: HUVEC growth inhibition – cell-based, human, primary screen (AID 575;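 active = viability at or below 30% in both replicate assays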;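 note: 100% = median of untreated cell wells with 0.1% DMSO on each plate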). The following applies: HUVEC proliferation, CellTiter-Glo luminescence, 72 h; at 10 µM; stronger effect = lower value. The essentials:
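material = primary HUVEC, no more than 12 passages | input = 1250 cells per well | controls = vehicle and MePR control wells | measured by = CTG luminescence | times = 72 h compound incubation | format = collagen-coated 384-well format | read-out = % viability vs DMSO wells | doses = single 10 µM dose, 0.1% DMSO, from 5x medium stock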
A general note: Cellular ATP, detected with luciferase, serves as a proxy for viable cell number.

The nature of assay [5]: growth inhibitors of H69AR lung tumor, primary screen, human, duplicate replicates (AID 580;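 active = viability at or under a set limit in both replicates, limit being median viability minus 3 SD, cut at about 48% in these data, passing the limit was not always enough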;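 note: 100% = mean luminescence of untreated wells and 0% = no signal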). Particulars: H69AR lung tumor cells viability, ATP luminescence, 72 h; at 10 µM; stronger effect = lower value.
Assay [6] is described as follows: reversal of MRP1-mediated doxorubicin resistance, pilot screen, H69AR cells, doxorubicin co-treatment (AID 601;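 active = viability loss from added drug above about 55%, and viability with drug at most 40%, in both replicates, limit read from the data, passing the limit was not always enough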). The following applies: CellTiter-Glo, 72 h, at 10 µM; for differential viability (reversal): stronger effect = higher value.
Assay [7] is described as follows: 384-well plate pilot, post-Golgi transport modulator project, inhibition of yeast transport mutant growth (AID 636; in the data active = inhibition above about 31%). Particulars: absorbance 615 nm, about 18 h, stronger effect = higher value.
Assay [8] can be described thus: growth suppression of yeast trafficking mutant, preliminary HTS, modulators of trafficking downstream of Golgi apparatus project, 1536-format plate, OD 615 nm (AID 637). The following applies: yeast transport mutant growth, absorbance 615 nm, 18 h; stronger effect = higher value.
[9] abbreviates: H69AR cells + 2 uM doxorubicin, measured here: viability with 2 uM doxorubicin, stronger effect = lower value.
Setting [10] is: H69AR cells, compound alone cytotoxicity.

Active and inactive are the calls of the source. Cut-off read from the data, not from the text of the source, unless noted: active = inhibition above about 30%; inactive = the rest.

Usually viability stands for a read-out of living cells in per cent, often relative to untreated cells. By inhibition is commonly meant the change of the read-out against control, counted positive when it falls. Take `CCOc1cc(S(=O)(=O)Nc2ccccn2)ccc1F`: the viability was 114% in assay [1]; 114% (inactive) in assay [3]; 108% (inactive) in assay [4]; 101% (inactive) in assay [5]; 93.3% in assay [6] (setting [9]); 101% in assay [6] (setting [10]). For the same molecule, in assay [2], the Her2 level was 110% (inactive). Moreover, the differential viability (reversal) in assay [6] (H69AR cells + 2 uM doxorubicin) is 7.25% (inactive). For the same molecule, the inhibition was -4% (inactive) in assay [7] and -5.9% (inactive) in assay [8].

For the molecule `COc1ccccc1-c1nc(C#N)c(N2CCN(c3ccccc3)CC2)o1`, the viability in assay [1] is 104%; in assay [3], 104% (inactive); in assay [4], 70.4% (inactive); in assay [5], 89.8% (inactive); in assay [6] (setting [9]), 79.6%; in assay [6] (setting [10]) it was 89.8%. For the same molecule, the Her2 level in assay [2] is 79.5% (inactive). For the same molecule, in assay [6] (H69AR cells + 2 uM doxorubicin), the differential viability (reversal) is 10.2% (inactive). Besides, the inhibition in assay [7] was -3.68% (inactive); in assay [8], 3.65% (inactive).

Consider `CC(C)CCNC(=O)CCNS(=O)(=O)c1ccc(Cl)cc1`, for which the viability in assay [1] is 110%; in assay [3] it was 110% (inactive); in assay [4] it was 99.7% (inactive); in assay [5], 94.1% (inactive); in assay [6] (setting [9]), 94.4%; in assay [6] (setting [10]), 94.1%. The Her2 level in assay [2] was 95% (inactive). For the same molecule, the differential viability (reversal) in assay [6] (H69AR cells + 2 uM doxorubicin) is -0.295% (inactive). In addition, the results for the inhibition in assay [7] and in assay [8] were -1.71% (inactive) and -4.03% (inactive), respectively.

Consider `COC(=O)C1=C(C)OC(N)=C(C#N)C1c1c(C)nn(-c2ccccc2)c1Cl` (stereo not given), for which the viability in assay [1] was 89%; in assay [3], 89% (inactive); in assay [4], 70.7% (inactive); in assay [5], 79.7% (inactive); in assay [6] (setting [9]) it was 86.7%; in assay [6] (setting [10]), 79.7%. In addition, the Her2 level in assay [2] is 118% (inactive). In addition, the differential viability (reversal) in assay [6] (H69AR cells + 2 uM doxorubicin) was -6.99% (inactive). The inhibition in assay [7] is -0.27% (inactive); in assay [8], 16.6% (inactive).

With `CCOC(=O)c1oc2ccccc2c1CSc1nnnn1-c1ccc(C)cc1`, the viability in assay [1] is 94.5%; in assay [3], 94.5% (inactive); in assay [4] it was 83.2% (inactive); in assay [5], 69.3% (inactive); in assay [6] (setting [9]), 88%; in assay [6] (setting [10]), 69.3%. Further, the Her2 level in assay [2] was 99% (inactive). The differential viability (reversal) in assay [6] (H69AR cells + 2 uM doxorubicin) is -18.7% (inactive). Further, the inhibition in assay [7] is 2.08% (inactive); in assay [8], -6.98% (inactive).

As for `O=C(COc1ccc(Cl)cc1)NCc1nnc(SCC(=O)Nc2ccc3c(c2)OCCO3)o1`, the viability in assay [1] was 102%; in assay [3], 102% (inactive); in assay [4], 112% (inactive); in assay [5] it was 97.3% (inactive); in assay [6] (setting [9]), 101%; in assay [6] (setting [10]), 97.3%. Further, the Her2 level in assay [2] is 122% (inactive). Moreover, the differential viability (reversal) in assay [6] (H69AR cells + 2 uM doxorubicin) is -3.68% (inactive). Besides, the inhibition in assay [7] was 2.82% (inactive); in assay [8], -11.7% (inactive).

Consider `CCc1nnc(NC(=O)c2cc3ccccc3oc2=O)s1`, for which the viability is 104% in assay [1]; 104% (inactive) in assay [3]; 118% (inactive) in assay [4]; 89.7% (inactive) in assay [5]; 93.8% in assay [6] (setting [9]); 89.7% in assay [6] (setting [10]). Moreover, the Her2 level in assay [2] was 95.5% (inactive). In addition, in assay [6] (H69AR cells + 2 uM doxorubicin), the differential viability (reversal) was -4.11% (inactive). The inhibition in assay [7] was -5.71% (inactive); in assay [8], -3.65% (inactive).

With `COc1ccc(NC(=O)C(C)NS(=O)(=O)c2ccccc2)cc1Cl` (stereo not given), the viability in assay [1] was 92%; in assay [3] it was 92% (inactive); in assay [4] it was 98.4% (inactive); in assay [5] it was 97.7% (inactive); in assay [6] (setting [9]), 91%; in assay [6] (setting [10]), 97.7%. The Her2 level in assay [2] is 99% (inactive). Besides, in assay [6] (H69AR cells + 2 uM doxorubicin), the differential viability (reversal) is 6.73% (inactive). The results for the inhibition in assay [7] and in assay [8] were -3.87% (inactive) and -6.19% (inactive), respectively.

In the case of `c1cncc(-c2nnc3n2N=C(c2cccs2)CS3)c1`, the viability is 90.5% in assay [1]; 90.5% (inactive) in assay [3]; 78.2% (inactive) in assay [4]; 92.5% (inactive) in assay [5]; 88.5% in assay [6] (setting [9]); 92.5% in assay [6] (setting [10]). In addition, in assay [2], the Her2 level was 73.5% (inactive). Further, the differential viability (reversal) in assay [6] (H69AR cells + 2 uM doxorubicin) was 4.06% (inactive). The inhibition in assay [7] is -4.34% (inactive); in assay [8], -0.83% (inactive).

For `COc1ccc(CNC(=O)c2cc3c(=O)n4ccccc4nc3n(Cc3ccco3)c2=N)cc1`, the viability is 114% in assay [1]; 114% (inactive) in assay [3]; 105% (inactive) in assay [4]; 110% (inactive) in assay [5]; 76.9% in assay [6] (setting [9]); 110% in assay [6] (setting [10]). In addition, the Her2 level in assay [2] was 97.5% (inactive). For the same molecule, the differential viability (reversal) in assay [6] (H69AR cells + 2 uM doxorubicin) was 33% (inactive). Besides, the inhibition in assay [7] is -0.39% (inactive); in assay [8], -5.08% (inactive).

Consider `CCOc1cc(-c2nc(-c3ccc(C)nc3OCC)no2)cc(OCC)c1OCC`, for which the viability in assay [1] is 91.5%; in assay [3], 91.5% (inactive); in assay [4], 82.2% (inactive); in assay [5] it was 94.8% (inactive); in assay [6] (setting [9]), 98%; in assay [6] (setting [10]) it was 94.8%. In addition, in assay [2], the Her2 level was 108% (inactive). The differential viability (reversal) in assay [6] (H69AR cells + 2 uM doxorubicin) was -3.25% (inactive). Further, the inhibition was 2% (inactive) in assay [7] and 3.44% (inactive) in assay [8].

As for `CCCC(=O)N(c1ccc2oc(=O)sc2c1)S(=O)(=O)c1ccccc1`, the viability in assay [1] is 75.5%; in assay [3], 75.5% (inactive); in assay [4], 78.3% (inactive); in assay [5] it was 60% (inactive); in assay [6] (setting [9]), 80.9%; in assay [6] (setting [10]) it was 60%. In addition, the Her2 level in assay [2] is 78.5% (inactive). The differential viability (reversal) in assay [6] (H69AR cells + 2 uM doxorubicin) is -20.9% (inactive). The results for the inhibition in assay [7] and in assay [8] were -2.86% (inactive) and -3.81% (inactive), respectively.

In the case of `Cc1cccc(CCNC(=O)C2CCCN(S(=O)(=O)c3cnc[nH]3)C2)c1` (stereo not given), the viability in assay [1] is 99.5%; in assay [3] it was 99.5% (inactive); in assay [4], 103% (inactive); in assay [5], 89.4% (inactive); in assay [6] (setting [9]), 86.2%; in assay [6] (setting [10]), 89.4%. Moreover, the Her2 level in assay [2] is 106% (inactive). In addition, the differential viability (reversal) in assay [6] (H69AR cells + 2 uM doxorubicin) was 3.16% (inactive). The values for the inhibition in assay [7] and in assay [8] were -4.93% (inactive) and -1.97% (inactive), respectively.

On to `C/C(NC1CCCC1)=C(/C#N)C(N)=O`, for which the viability in assay [1] was 108%; in assay [3] it was 108% (inactive); in assay [4], 116% (inactive); in assay [5] it was 111% (inactive); in assay [6] (setting [9]) it was 101%; in assay [6] (setting [10]), 111%. In assay [2], the Her2 level was 99% (inactive). Further, the differential viability (reversal) in assay [6] (H69AR cells + 2 uM doxorubicin) was 10.3% (inactive). For the same molecule, the inhibition in assay [7] was -4.21% (inactive); in assay [8], 3.11% (inactive).

Regarding `COc1ccc2cc(C#N)c(NC(C)C)nc2c1`, the viability is 90.5% in assay [1]; 90.5% (inactive) in assay [3]; 90.8% (inactive) in assay [4]; 75.4% (inactive) in assay [5]; 81.4% in assay [6] (setting [9]); 75.4% in assay [6] (setting [10]). In addition, the Her2 level in assay [2] was 63% (inactive). Besides, the differential viability (reversal) in assay [6] (H69AR cells + 2 uM doxorubicin) was -6.05% (inactive). The inhibition in assay [7] was -2.76% (inactive); in assay [8] it was 2.91% (inactive).
